Hits are enriched below; roughly 1.9% of the tested compounds scored in any of these assays.
PLC-beta3 inh: blocks human PLC-beta3 enzyme activity. Purified PLC-beta3, fluorogenic substrate, fluorescence. inhibition, % at 12.2 µM. actives 0.18% (n = 370,000). AID 720704; in the data active means inhibition above about 11%;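 further: 0% = median of compound wells on plate and 100% = full blocker control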
ARFGAP1 inh: inhibitors of rat ARFGAP1 | Q62848 | Arfgap1-stimulated ARF1 GTP hydrolysis, GDP FP detection | inhibition, % at 16.5 µM | actives 0.26% (n = 360,000) | AID 651572;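 active means inhibition above a per-plate limit, mean inhibition of low control wells plus 3 SD, cut at about 25% in these data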;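 further: 0% = DMSO wells with enzyme and 100% = wells lacking Arfgap1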
Target sequence (Q62848 1-136 limits assumed): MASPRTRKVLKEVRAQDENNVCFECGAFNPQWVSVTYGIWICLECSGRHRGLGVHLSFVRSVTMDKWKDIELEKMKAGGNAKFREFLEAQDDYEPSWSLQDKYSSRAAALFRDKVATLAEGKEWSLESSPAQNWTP
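Assay system: Rat Arfgap1 GAP domain (His6, aa 1-136), purified enzyme | Buffer or medium: HEPES 25 mM pH 7.5, NaCl 150 mM, MgCl2, DTT | Schedule: GTP hydrolysis reaction 2 h at 25 °C | Signal: FP of antibody-bound GDP Alexa 633 tracer, ex 620/em 688 nm | Measure: Percent inhibition of Arfgap1-stimulated GTP hydrolysis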
sPLA2-III inh: Inhibits HGIII-sPLA2 liposome hydrolysis, primary screen; AID 743126; QFRET BODIPY PC-A2 liposome hydrolysis, fluorescence; Q9NZ20; actives 0.56% (n = 370,000); inhibition, % at 12.2 µM;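 active means inhibition above mean plus 3 SD of compounds lying within the high and low control bounds, cut at about 19% in these data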;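 further: 0% = median of test compound wells and 100% = no enzyme DMSO wells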
PLCg1 inh: PLC-gamma1 (human) inhibition, primary screen. P19174. purified PLC-gamma1, fluorogenic substrate, fluorescence. inhibition, % at 12.2 µM. actives 0.84% (n = 370,000). AID 720700
ASAP1 inh: ASAP1 ArfGAP inhibition | inhibition, % at 16.5 µM | AID 624377 | actives 0.19% (n = 360,000) | ASAP1-stimulated ARF1 GTP hydrolysis, GDP FP detection | Q9ULH1; in the data active means inhibition above about 25%;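 further: 0% = vehicle with enzyme and substrate and 100% = no enzyme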
Target sequence (Q9ULH1 325-724 limits assumed): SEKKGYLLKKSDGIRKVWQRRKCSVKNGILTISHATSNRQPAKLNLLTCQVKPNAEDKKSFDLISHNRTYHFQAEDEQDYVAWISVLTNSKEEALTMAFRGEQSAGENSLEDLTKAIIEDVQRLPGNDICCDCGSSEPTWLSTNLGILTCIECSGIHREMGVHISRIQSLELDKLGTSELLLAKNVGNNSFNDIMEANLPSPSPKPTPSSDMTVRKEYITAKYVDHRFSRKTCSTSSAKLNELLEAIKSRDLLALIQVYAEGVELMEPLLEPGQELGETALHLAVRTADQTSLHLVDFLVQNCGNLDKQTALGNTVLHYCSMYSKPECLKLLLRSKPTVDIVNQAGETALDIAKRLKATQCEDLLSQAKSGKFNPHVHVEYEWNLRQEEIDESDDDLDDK
PLCgamma1 ctr: inhibits human PLC-gamma1 in PLC-beta3 counter-screen; shares compounds with PLCg1 inh; actives 3.1% (n = 3,300); purified PLC-gamma1, fluorogenic substrate, fluorescence; AID 743258; inhibition, % at 12.3 µM
PLCb3 confirm: human PLC-beta3 inhibition, confirmation | actives 1% (n = 3,300) | AID 743261 | shares compounds with PLCg1 inh | purified PLC-beta3, fluorogenic substrate fluorescence | inhibition, % at 12.3 µM; in the data active means inhibition above about 11%
An asterisk follows results filed as active; . = no result shown. Unless noted, no stated cut-off is given here; in the data, active means inhibition above about 9.5%; inactive means the rest.

SMILES	PLC-beta3 inh	ARFGAP1 inh	sPLA2-III inh	PLCg1 inh	ASAP1 inh	PLCgamma1 ctr	PLCb3 confirm
C=CCN1[C@H](C#N)[C@@H](c2ccc(C#Cc3cccc(OC)c3)cc2)[C@H]1CO	-23	.	-2	-18	.	.	.
CCN1CCN(CCC(=O)Nc2ccc3c(c2)OCO3)CC1	9	-2	16	13*	1	3	-6
O=C(CSc1ccc(Cl)cc1Cl)N1CCC(c2nc3ccccc3s2)CC1	-4	3	-37	11*	-17	-4	-9
CC(C)=NOc1nc(N(C)C)nc(N2CCOCC2)n1	11*	8	10	11*	4	-2	0
O=C(NCc1ccccc1)c1n[nH]nc1-c1ccccc1O	-7	8	-46	17*	15	16*	-6
Cc1ccccc1NS(=O)(=O)c1cc(C(=O)NCCSC2CCCCC2)ccc1C	3	-1	-37	4	-1	.	.
CC(C)CC(N)c1csc(NC(=O)c2cc(C(C)(C)C)nn2Cc2ccccc2)n1 (stereo not given)	5	5	12	16*	1	-3	-1
COC(=O)CCCCCCCCCC[N+]1(C)CCCCC1	11*	-6	-2	4	5	-4	4
Cn1cc(S(=O)(=O)CC(=O)N2CCc3ccccc32)c2ccccc21	16*	-11	-28	18*	-10	13*	15*
O=C(CCN1C(=O)c2ccccc2S1(=O)=O)Nc1cccc2ccccc12	5	10	6	1	-12	.	.
O=S1(=O)c2c(cccc2N2CC[C@@H](O)C2)O[C@H]2CCN1C2	2	.	0	-1	.	.	.
COC(=O)[C@]12C[C@H](CC(=O)NCc3cccc4ccccc34)C(=O)N(Cc3ccco3)C1=C[C@H](C(C)(C)C)O[C@@H]2C	-2	.	-12	1	.	.	.
CC1(C(=O)NS(=O)(=O)c2cccc(F)c2)CCN1C(=O)c1cccc(F)c1 (stereo not given)	6	-2	-3	6	11	.	.
C[C@H](CCC(=O)N(c1ccccc1)c1ccccc1)CC1CCCCC1	3	.	4	-1	.	.	.
C=CCc1cccc(CNc2nc3ccccc3n2CCN2CCOCC2)c1O	14*	-1	5	10*	11	-5	1
CCC(C)NC(=O)CNC(=S)N(Cc1ccccc1)Cc1cccnc1 (stereo not given)	4	-15	6	9.7*	12	1	2
CC(=O)OC(C(=O)Nc1nccs1)c1ccccc1 (stereo not given)	-2	2	3	13*	-3	7	0
Cc1cc(C)nc(SCCn2c(N3CC(C)OC(C)C3)nc3c2c(=O)n(C)c(=O)n3C)n1 (stereo not given)	-6	7	5	0	11	.	.
N#CCC[C@@H]1CC[C@]2(CCCN(S(=O)(=O)c3ccccc3)C2)O1	-3	.	17	1	.	.	.
COc1ccc(S(=O)(=O)n2nc(OC(=O)c3cccs3)cc2N)cc1	-1	7	5	1	-5	.	.
CNS(=O)(=O)c1cccc(C(=O)OCC(=O)NC2CCCC2)c1	-2	-3	10	9.6*	4	-4	0
CCCCNCCCOc1cc(Cl)ccc1Cl	11*	7	9	7	-13	-5	1
COc1ccc2c(c1)CO[C@H]([C@H](O)CO)[C@H]2/C=C/c1ccccc1	-2	.	-4	0	.	.	.
COc1ccc(C[C@H]2CN3C(=NC[C@@H]3Cc3ccc(O)cc3)N2CCNC(=O)c2ccc(C)c(Br)c2)cc1	2	-14	-19	5	-4	.	.
CN1CCCN(C(=O)C2CCCN(C(=O)c3ccc4c(c3)NC(=O)CS4)C2)CC1 (stereo not given)	0	.	2	1	.	.	.
SMILES	PLC-beta3 inh	ARFGAP1 inh	sPLA2-III inh	PLCg1 inh	ASAP1 inh	PLCgamma1 ctr	PLCb3 confirm
CCn1c(=O)c([N+](=O)[O-])c(N2CCSCC2)c2ccccc21	-5	-3	3	12*	2	-2	-2
Cc1ccc(C2OC(=O)c3ccccc32)cc1 (stereo not given)	3	-9	9	9.6*	7	-2	0
CC(=O)CC[C@H]1CC[C@]2(CCCN(Cc3nccn3C)C2)O1	-1	.	9	0	.	.	.
CCCCNC(=O)NCCCN1CCN(c2ccc(F)cc2)CC1	0	.	4	2	.	.	.
O=C(COCc1ccccc1)N1CC[C@H]2[C@H](CCCN2Cc2ccc(F)cc2)C1	-1	.	1	-1	.	.	.
O=C(NCc1cccs1)C1CCN(c2nc3ccccc3o2)CC1	3	1	4	9.7*	6	-2	-4
O=c1[nH]n2c(=O)c3c([nH]c2c1N=Nc1cccc(Cl)c1)CCC3	7	-6	7	10*	15	4	-1
COc1ccc(C(c2c(C)n(C)n(-c3ccccc3)c2=O)c2c(C)n(C)n(-c3ccccc3)c2=O)cc1OC	-9	1	3	1	5	.	.
C[C@@H]1COc2cc(N3CCCCC3)ccc2S(=O)(=O)N1	1	6	1	-3	-11	.	.
CCOC(=O)c1ccc(-c2ccc3oc(-c4ccsc4)cc(=O)c3c2)cc1F	-1	1	14	10*	-7	-17	-14
COc1ccc(N2CCN(C3CCCN(C(=O)CN4CCCC4=O)C3)CC2)cc1 (stereo not given)	-7	5	11	9.8*	-6	-5	-4
COc1ccc(S(=O)(=O)Nc2ccc(Cc3ccncc3)cc2)cc1OC	-5	3	-8	2	3	.	.
COc1ccc(C(C)NCCC(c2ccc(OC(C)C)cc2)c2ccccc2OC)cc1 (stereo not given)	0	-2	-5	16*	-2	-1	0
CN1CCN(S(=O)(=O)c2cccc(C(=O)Oc3ccc(Br)cc3F)c2)CC1	0	-4	6	11*	3	-4	-1
C=CCNc1nc(Cl)nc(Nc2ccccc2)n1	-3	1	8	11*	-9	3	5
O=C(Cn1cccc1C(=O)c1ccccc1)NCc1ccc(Cl)cc1	-3	-1	-3	2	6	.	.
CC(C)(C)c1ccc(S(=O)(=O)Nc2ccc(C(O)(C(F)(F)F)C(F)(F)F)cc2)cc1	6	9	-110	13*	4	-3	-8
Cn1cc(CCOCc2ccccn2)c2ccccc21	-5	9	-7	0	9	.	.
COc1ccc(/C=C2/CN(Cc3ccc(OC)cc3OC)C3=NC(c4ccc5ccccc5c4)CC(=O)N32)cc1 (stereo not given)	-117	.	4	-78	.	.	.

Screens deposited in PubChem BioAssay by The Scripps Research Institute Molecular Screening Center.
